# Assay outcomes from PubChem BioAssay.
# Statin myotox sup: suppression of simvastatin myotoxicity; rescue of ATP level, % at 7.49 µM; C2C12 myotubes + simvastatin, ATP luminescence, 48 h; scaled: DMSO 0, geranylgeraniol control 100; AID 602340; 330,000 compounds, 0.78% hits;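 active = mean ATP rescue above about 67%, or every replicate alone reaching that limit, limit read from the data, passing the limit was not always enough; inconclusive = no clear call, values can overlap the other calls; inactive = mean under the limit and some replicate under it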;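 note: myotubes were challenged with 10 µM simvastatin during compound exposure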
# S100A4 MyoIIA: inhibitors of human S100A4 binding to myosin IIA peptide; P26447; S100A4/TAMRA-MyoIIA peptide fluorescence polarization; inhibition, % at 10.7 µM; 360,000 compounds, 0.14% hits; AID 652163;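 active = mean inhibition of at least 70% across replicates, with every replicate also reaching that level; inconclusive = mean inhibition reaches 70% but some replicates fall short; inactive = mean inhibition below 70%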
# Target sequence (P26447 whole entry, looked up): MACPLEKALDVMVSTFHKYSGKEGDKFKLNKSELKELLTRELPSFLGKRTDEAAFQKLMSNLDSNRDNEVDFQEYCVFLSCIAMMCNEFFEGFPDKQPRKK
#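 Test system – S100A4 monomer (human) · Compound – single-point compound testing · Schedule – 5 min incubation before reading · Probe or stimulus – TAMRA-labelled myosin IIA heavy-chain peptide probe, 5 nM · Benchmarks – neutral control DMSO, positive control TFP · Medium – Calcium-containing HEPES buffer, pH 7.2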
# SIRT5 block: blocks human SIRT5 desuccinylation of peptide; Q9NXA8; Purified SirT5, succinyl-peptide AMC, trypsin-coupled fluorescence; inhibition, % at 15 µM; 330,000 compounds, 1.1% hits; in the data active = inhibition above about 15%; inconclusive = no clear call, values can overlap the other calls
# Target sequence (Q9NXA8 whole entry, looked up): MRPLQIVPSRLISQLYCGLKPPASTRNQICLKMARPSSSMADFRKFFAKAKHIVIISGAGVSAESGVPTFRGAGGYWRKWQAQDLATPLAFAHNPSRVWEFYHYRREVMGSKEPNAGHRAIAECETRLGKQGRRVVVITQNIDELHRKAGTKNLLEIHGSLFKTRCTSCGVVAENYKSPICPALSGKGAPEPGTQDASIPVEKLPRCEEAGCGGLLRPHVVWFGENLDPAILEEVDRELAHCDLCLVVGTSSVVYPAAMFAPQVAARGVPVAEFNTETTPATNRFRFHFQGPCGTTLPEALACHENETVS
# PGC1a acetyl inh: modulators of PGC1a acetylation | 350,000 compounds, 0.17% hits | U2OS PGC1a acetylation, AlphaScreen anti-acetyl-lysine; with virally co-expressed GCN5 acetyltransferase | inhibition, % at 15.6 µM;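 active = every replicate shows inhibition of at least 40%; inconclusive = mean inhibition at least 40% but some replicate below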
# DENV2 CPE: DENV2-induced cell death inhibition | DENV2-infected cells, cytopathic effect rescue, plate reader | CPE inhibition, % at 9.99 µM | 350,000 compounds, 1.7% hits | AID 651640; in the data active = CPE inhibition above about 20%, passing the limit was not always enough; inconclusive = no clear call, values can overlap the other calls; tested in BHK-21 cells
# Numbers stand for hits; 0 = inactive; ? = inconclusive; - = no result given; ! = repeats disagree. Compounds with a hit are over-represented: about 2.9% of the library has one in this group of screens.
SMILES,Statin myotox sup,S100A4 MyoIIA,SIRT5 block,PGC1a acetyl inh,DENV2 CPE
CC(=O)N1[C@H](CO)[C@H](c2ccccc2)[C@H]1CN(C)C(=O)c1ccccc1F,0,0,0,0,0
COc1ccc(-c2cnc3c(c2)C(=O)N([C@H](C)CO)C[C@@H](C)[C@H](CN(C)S(C)(=O)=O)O3)cc1,0,0,0,0,0
O=C(O)c1cc(-c2ccc(/C=N/NC(=S)Nc3ccccc3)o2)ccc1Cl,-,0,16,0,0
Cc1ccc(C(=O)OCC(=O)NC(=O)c2cccn2C)cc1,0,0,0,0,0
O=C(C[C@@H]1CC[C@H](NC(=O)c2cccc(F)c2)[C@@H](CO)O1)Nc1nccs1,0,0,0,0,0
CCOc1ccccc1NC(=O)c1ccccc1N(C)S(C)(=O)=O,151.2,-,-,0,-
CC(=O)N[C@H]1C[C@@H]2O[C@H](CO)CC[C@@H]2O[C@@H]1CCc1ccc(C#CC2(O)CCCC2)cc1,-,0,0,0,?
CO[C@@H]1CN(C)C(=O)c2cc(NC(=O)c3ccc(-c4ccccc4)cc3)ccc2OC[C@H](C)NC[C@H]1C,0,0,0,0,0
CCc1nnc(N2C(=O)c3ccccc3C2(O)c2ccccc2)s1 (centres undefined),-,0,0,0,41
C[C@@H]1CN([C@H](C)CO)S(=O)(=O)c2ccc(C3=CCCC3)cc2O[C@H]1CN(C)C,0,0,0,0,0
CCN(C(=O)CSc1nncn1-c1ccccc1)C1CCS(=O)(=O)C1 (centres undefined),0,0,0,0,85
C[C@H]1CN([C@@H](C)CO)C(=O)c2cc(NS(=O)(=O)c3ccccc3)ccc2O[C@H]1CN(C)Cc1ccc(Oc2ccccc2)cc1,0,0,0,0,35
C[C@]12c3[nH]c4ccccc4c3CCN1C(=O)C(CC(=O)NCc1cccc(C(F)(F)F)c1)C[C@@H]2C(=O)N1CCOCC1 (some centres undefined),0,0,0,0,0
CSc1nc(Cl)c(Br)c(Nc2c[nH]c(=O)[nH]c2=O)n1,0,0,-,0,52
O=C(NCCOc1ccc(Cl)cc1)C1CCCCC1,0,0,0,-,0
CC(Oc1ccc2ccc(=O)oc2c1)C(=O)NC(Cc1c[nH]c2ccc(O)cc12)C(=O)O (centres undefined),0,0,0,0,102
COc1ccc(NC(=O)N2C[C@H](O)COC[C@@H]3O[C@@H](CC(=O)N4CCCCC4)CC[C@H]32)cc1,0,0,25,0,0
C[C@@H]1CCCCO[C@@H](CN(C)C(=O)NC2CCCCC2)[C@H](C)CN([C@@H](C)CO)C(=O)c2cc(NC(=O)CCCCCC(=O)Nc3ccccc3N)ccc2O1,-,0,0,0,0
O=C(CN1CCN(C(c2ccccc2)c2ccccc2)CC1)N1CCOCC1,0,0,0,0,23
COc1ccc(Br)cc1/C=C/c1ccc2cccc(O)c2n1,67.5,0,0,0,0
CCc1ccc2cc(C)cc(C)c2n1,0,0,0,0,34.1
COc1cccc(S(=O)(=O)N2CCCCN3[C@H](CO)[C@@H](c4ccc(C#CC(C)C)cc4)[C@@H]3C2)c1,-,0,0,0,0
O=C(c1ccncc1)N1CC(=O)N2[C@H](CO)[C@@H](c3ccc(-c4ccccc4F)cc3)[C@H]2C1,-,0,0,0,0
NC1=NC(=Nc2ccccc2)c2ccccc21,134,-,-,0,-
COc1ccc(S(=O)(=O)N(Cc2cccs2)C2CCCC2)cc1,106,-,-,0,-
SMILES,Statin myotox sup,S100A4 MyoIIA,SIRT5 block,PGC1a acetyl inh,DENV2 CPE
CN(C)C(=O)[C@H]1[C@H](CO)[C@H]2Cn3c(ccc(-c4cccc(F)c4)c3=O)[C@H]2N1C(=O)c1cnccn1,0,0,0,-,30
CCCC#Cc1ccc2c(c1)O[C@@H](CN(C)S(=O)(=O)c1cccc(F)c1)[C@@H](C)CN([C@H](C)CO)S2(=O)=O,0,0,0,0,0
COc1ccc(C)cc1N(CC(=O)Nc1ccc(S(=O)(=O)N2CCOCC2)cc1)S(C)(=O)=O,0,0,0,0,24
C[C@H](CO)N1C[C@H](C)[C@H](CN(C)S(=O)(=O)c2ccccc2F)OCc2cn(nn2)CCCC1=O,0,-,-,0,-
CC(C)(CSc1ccccn1)NS(=O)(=O)c1ccc(Cl)cc1,-,-,-,0,-
CC(C)N1CCc2c(sc(NC(=O)C3CCCCC3)c2C(N)=O)C1,0,0,0,44,0
CN(C)C(=O)[C@H]1[C@H](CO)[C@H]2Cn3c(ccc(C4=CCCCC4)c3=O)[C@@H]1N2Cc1ccncc1,0,0,0,-,36
COc1ccc(C#Cc2ccc([C@H]3[C@@H](CO)N4CCCCN(C(=O)c5ccncc5)C[C@@H]34)cc2)cc1,0,0,0,0,59
CCCN1CCC(=O)N([C@H](CSc2ccc(OC)cc2)c2ccccc2)CC1,0,0,21,0,0
CN(c1ccccc1C(=O)Nc1ccc2c(c1)OCCO2)S(C)(=O)=O,0,-,-,0,-
O=C(Nc1cccc(-c2nc3ccccc3[nH]2)c1)c1cccc(NC(=O)c2ccco2)c1,0,-,-,0,-
CCCN(C)C[C@H]1Oc2cc(-c3cccc(C#N)c3)ccc2S(=O)(=O)N([C@@H](C)CO)C[C@H]1C,0,0,0,0,0
CC(C)NC(=O)N(C)C[C@@H]1OCCCC[C@H](C)Oc2ccc(NC(=O)Nc3ccc(F)cc3)cc2C(=O)N([C@@H](C)CO)C[C@H]1C,-,0,0,0,39
C[C@H](CO)N1C[C@H](C)[C@H](CN(C)C(=O)c2ccccn2)Oc2ncc(Br)cc2C1=O,0,0,0,0,73!
N#C[C@@H]1[C@H](c2ccc(C#Cc3cccc(F)c3)cc2)[C@@H](CO)N1C(=O)C1CC1,0,0,0,0,0
